From ChEMBL document CHEMBL3797186, “Single Residue Substitutions That Confer Voltage-Gated Sodium Ion Channel Subtype Selectivity in the NaV1.7 Inhibitory Peptide GpTx-1” (J Med Chem, 2016)
Positions of bridges follow the written chain, without caps; N, C: chain ends. Residues, ends and D or L forms follow the SMILES beside them.

Columns and labels:
[1] = biological target: Sodium channel protein type 9 subunit alpha (Homo sapiens, UniProt Q15858); experiment: Inhibition of human Nav1.7 expressed in HEK293 cells assessed as inward peak current by ion-works quattro patch clamp electrophysiology method; type: cell-based
Chain of Sodium channel protein type 9 subunit alpha (Q15858 whole entry): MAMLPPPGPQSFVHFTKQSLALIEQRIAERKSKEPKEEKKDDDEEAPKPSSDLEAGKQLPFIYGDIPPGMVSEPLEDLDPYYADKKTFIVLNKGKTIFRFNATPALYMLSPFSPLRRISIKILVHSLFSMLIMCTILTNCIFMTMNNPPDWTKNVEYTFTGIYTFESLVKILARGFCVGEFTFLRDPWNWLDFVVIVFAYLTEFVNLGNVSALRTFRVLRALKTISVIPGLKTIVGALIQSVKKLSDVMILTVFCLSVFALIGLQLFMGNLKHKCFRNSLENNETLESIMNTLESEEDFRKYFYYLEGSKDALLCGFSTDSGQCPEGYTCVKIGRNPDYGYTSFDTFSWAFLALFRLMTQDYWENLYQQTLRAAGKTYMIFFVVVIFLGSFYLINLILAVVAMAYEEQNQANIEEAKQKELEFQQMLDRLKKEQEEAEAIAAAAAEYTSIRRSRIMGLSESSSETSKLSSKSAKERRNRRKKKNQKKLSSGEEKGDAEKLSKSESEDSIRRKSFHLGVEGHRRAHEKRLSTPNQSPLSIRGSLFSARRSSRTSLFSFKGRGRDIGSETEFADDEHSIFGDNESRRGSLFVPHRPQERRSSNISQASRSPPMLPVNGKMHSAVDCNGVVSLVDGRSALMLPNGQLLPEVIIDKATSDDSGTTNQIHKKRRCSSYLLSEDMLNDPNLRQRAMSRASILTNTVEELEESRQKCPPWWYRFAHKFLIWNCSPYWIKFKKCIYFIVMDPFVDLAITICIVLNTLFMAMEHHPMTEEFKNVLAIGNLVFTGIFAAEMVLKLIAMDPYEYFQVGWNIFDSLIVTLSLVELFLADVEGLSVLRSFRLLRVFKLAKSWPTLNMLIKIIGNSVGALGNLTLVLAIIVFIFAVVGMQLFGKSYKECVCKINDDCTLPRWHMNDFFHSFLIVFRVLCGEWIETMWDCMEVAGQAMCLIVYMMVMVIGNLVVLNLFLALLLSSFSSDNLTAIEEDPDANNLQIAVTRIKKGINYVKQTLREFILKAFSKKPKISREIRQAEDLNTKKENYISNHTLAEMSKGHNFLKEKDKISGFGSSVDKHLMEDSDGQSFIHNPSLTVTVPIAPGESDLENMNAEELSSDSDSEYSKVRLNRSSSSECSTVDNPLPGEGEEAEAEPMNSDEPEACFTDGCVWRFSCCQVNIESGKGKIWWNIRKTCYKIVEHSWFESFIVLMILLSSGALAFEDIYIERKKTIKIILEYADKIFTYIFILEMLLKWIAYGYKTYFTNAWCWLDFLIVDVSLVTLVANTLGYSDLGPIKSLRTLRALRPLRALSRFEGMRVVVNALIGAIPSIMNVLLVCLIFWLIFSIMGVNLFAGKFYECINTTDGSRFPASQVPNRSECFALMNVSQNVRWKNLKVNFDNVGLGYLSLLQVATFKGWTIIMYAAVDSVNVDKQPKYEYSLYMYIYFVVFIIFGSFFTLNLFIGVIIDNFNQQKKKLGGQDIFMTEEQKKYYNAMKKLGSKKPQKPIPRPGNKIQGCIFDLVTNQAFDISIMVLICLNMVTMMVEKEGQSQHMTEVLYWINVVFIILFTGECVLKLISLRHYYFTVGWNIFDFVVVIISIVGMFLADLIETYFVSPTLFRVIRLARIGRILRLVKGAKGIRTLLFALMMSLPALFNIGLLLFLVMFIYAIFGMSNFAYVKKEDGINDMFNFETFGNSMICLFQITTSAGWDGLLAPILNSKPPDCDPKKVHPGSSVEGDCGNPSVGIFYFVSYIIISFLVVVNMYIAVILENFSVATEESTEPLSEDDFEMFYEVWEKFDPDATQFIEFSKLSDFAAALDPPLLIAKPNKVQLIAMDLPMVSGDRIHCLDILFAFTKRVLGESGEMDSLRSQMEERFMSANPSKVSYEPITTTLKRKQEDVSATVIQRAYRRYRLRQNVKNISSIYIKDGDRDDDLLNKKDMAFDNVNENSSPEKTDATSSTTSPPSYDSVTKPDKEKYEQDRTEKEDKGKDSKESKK

[2] = biological target: Sodium channel protein type 5 subunit alpha (Homo sapiens, UniProt Q14524); experiment: Inhibition of human Nav1.5 expressed in HEK293 cells assessed as inward peak current by ion-works quattro patch clamp electrophysiology method; type: cell-based
Chain of Sodium channel protein type 5 subunit alpha (Q14524 whole entry): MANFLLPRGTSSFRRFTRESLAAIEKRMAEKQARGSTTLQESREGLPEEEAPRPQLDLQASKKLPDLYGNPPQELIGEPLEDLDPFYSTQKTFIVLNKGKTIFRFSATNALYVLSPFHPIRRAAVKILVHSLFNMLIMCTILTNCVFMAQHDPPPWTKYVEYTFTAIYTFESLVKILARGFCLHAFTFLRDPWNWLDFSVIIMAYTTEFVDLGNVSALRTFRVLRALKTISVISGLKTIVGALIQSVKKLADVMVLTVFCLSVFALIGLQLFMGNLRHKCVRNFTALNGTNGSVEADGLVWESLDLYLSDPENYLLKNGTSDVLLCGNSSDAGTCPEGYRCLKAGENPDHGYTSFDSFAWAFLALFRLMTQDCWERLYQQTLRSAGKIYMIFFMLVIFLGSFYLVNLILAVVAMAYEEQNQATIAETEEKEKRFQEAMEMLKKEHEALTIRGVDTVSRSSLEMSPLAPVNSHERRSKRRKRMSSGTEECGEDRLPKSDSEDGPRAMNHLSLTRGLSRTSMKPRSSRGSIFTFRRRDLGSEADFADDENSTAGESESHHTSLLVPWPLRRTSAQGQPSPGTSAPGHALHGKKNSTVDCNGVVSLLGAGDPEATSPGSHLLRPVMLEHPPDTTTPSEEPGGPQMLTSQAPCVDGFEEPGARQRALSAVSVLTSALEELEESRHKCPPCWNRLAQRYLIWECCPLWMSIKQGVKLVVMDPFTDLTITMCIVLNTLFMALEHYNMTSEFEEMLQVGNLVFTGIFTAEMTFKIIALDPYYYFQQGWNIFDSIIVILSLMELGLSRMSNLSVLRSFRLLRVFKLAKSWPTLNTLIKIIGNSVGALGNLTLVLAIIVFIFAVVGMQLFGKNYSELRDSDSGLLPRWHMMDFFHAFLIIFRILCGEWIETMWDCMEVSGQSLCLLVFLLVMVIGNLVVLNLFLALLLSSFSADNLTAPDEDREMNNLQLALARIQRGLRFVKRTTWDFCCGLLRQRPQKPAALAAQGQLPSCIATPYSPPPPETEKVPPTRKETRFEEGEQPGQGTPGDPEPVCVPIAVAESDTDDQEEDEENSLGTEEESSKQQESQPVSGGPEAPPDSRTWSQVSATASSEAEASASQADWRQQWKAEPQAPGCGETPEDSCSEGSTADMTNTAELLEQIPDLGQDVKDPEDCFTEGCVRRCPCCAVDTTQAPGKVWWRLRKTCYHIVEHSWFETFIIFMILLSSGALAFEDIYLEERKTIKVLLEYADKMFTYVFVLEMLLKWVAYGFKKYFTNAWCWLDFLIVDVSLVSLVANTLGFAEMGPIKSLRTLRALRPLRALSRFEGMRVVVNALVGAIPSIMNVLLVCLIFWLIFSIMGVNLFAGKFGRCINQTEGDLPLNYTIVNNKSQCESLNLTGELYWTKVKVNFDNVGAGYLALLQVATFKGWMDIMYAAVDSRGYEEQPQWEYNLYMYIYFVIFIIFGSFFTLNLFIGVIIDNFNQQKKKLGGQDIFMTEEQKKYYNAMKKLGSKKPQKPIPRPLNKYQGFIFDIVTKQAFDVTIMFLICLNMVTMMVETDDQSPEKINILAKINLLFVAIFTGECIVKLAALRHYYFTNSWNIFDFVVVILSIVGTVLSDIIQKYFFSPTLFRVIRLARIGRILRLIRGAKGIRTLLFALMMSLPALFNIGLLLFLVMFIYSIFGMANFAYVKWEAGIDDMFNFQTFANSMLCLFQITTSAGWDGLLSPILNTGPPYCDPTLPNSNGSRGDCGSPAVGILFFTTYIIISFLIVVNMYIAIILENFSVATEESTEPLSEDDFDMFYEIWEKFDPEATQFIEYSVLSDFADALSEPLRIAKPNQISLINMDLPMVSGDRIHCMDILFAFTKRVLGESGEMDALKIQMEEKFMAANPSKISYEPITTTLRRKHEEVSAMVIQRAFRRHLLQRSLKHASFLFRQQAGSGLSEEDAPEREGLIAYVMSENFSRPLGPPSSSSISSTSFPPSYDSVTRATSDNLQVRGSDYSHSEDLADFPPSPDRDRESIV
Method in brief: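 Stable HEK293 line expressing human NaV1.5, recorded by population patch clamp on the IonWorks Quattro.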

SMILES | IC50 [1] [µM] | IC50 [2] [µM]
CSCC[C@@H]1NC(=O)[C@H](Cc2ccccc2)NC(=O)CNC(=O)[C@H](CC(C)C)NC(=O)[C@@H](NC(=O)[C@@H](N)CC(=O)O)CSSC[C@@H]2NC(=O)[C@@H]3CSSC[C@@H](C(=O)N[C@@H](CCCCN)C(=O)N[C@@H](Cc4ccc(O)cc4)C(=O)N[C@H](C(=O)N[C@@H](Cc4ccccc4)C(N)=O)C(C)C)NC(=O)[C@H](Cc4c[nH]c5ccccc45)NC(=O)[C@H](CCCCN)NC(=O)[C@H](Cc4cnc[nH]4)NC(=O)[C@H]([C@@H](C)O)NC(=O)[C@H](CCCNC(=N)N)NC(=O)[C@H](CO)NC(=O)[C@H](CSSC[C@H](NC(=O)[C@H](CCCCN)NC(=O)[C@H](CCCNC(=N)N)NC1=O)C(=O)N[C@@H](Cc1cc4ccccc4[nH]1)C(=O)N1CCC[C@H]1C(=O)N[C@@H](CC(=O)O)C(=O)N[C@@H](CC(N)=O)C(=O)N[C@@H](CC(=O)O)C(=O)N[C@@H](CCCCN)C(=O)N3)NC(=O)[C@H](C(C)C)NC(=O)[C@H](CC(C)C)NC(=O)[C@H](CC(N)=O)NC(=O)[C@@H]1CCCN1C(=O)[C@H](CCCNC(=N)N)NC2=O | 0.13 | > 5
CC[C@H](C)[C@@H]1NC(=O)[C@@H]2CSSC[C@@H]3NC(=O)[C@H](C(C)C)NC(=O)[C@H](CC(C)C)NC(=O)[C@H](CC(N)=O)NC(=O)[C@@H]4CCCN4C(=O)[C@H](CCCNC(=N)N)NC(=O)[C@H](CSSC[C@H](NC(=O)[C@@H](N)CC(=O)O)C(=O)N[C@@H](CC(C)C)C(=O)NCC(=O)N[C@@H](Cc4ccccc4)C(=O)N[C@@H](CCSC)C(=O)N[C@@H](CCCNC(=N)N)C(=O)N[C@@H](CCCCN)C(=O)N2)NC(=O)[C@H](CSSC[C@@H](C(=O)N[C@@H](CCCCN)C(=O)N[C@@H](Cc2ccc(O)cc2)C(=O)N[C@H](C(=O)N[C@@H](Cc2ccccc2)C(N)=O)C(C)C)NC(=O)[C@H](Cc2c[nH]c4ccccc24)NC(=O)[C@H](CCCCN)NC(=O)[C@H](CCC(=O)O)NC(=O)[C@H]([C@@H](C)O)NC(=O)[C@H](CCCNC(=N)N)NC(=O)[C@H](CO)NC3=O)NC(=O)[C@H](CCCCN)NC(=O)[C@H](CC(=O)O)NC(=O)[C@H](CC(N)=O)NC(=O)[C@H](CC(=O)O)NC(=O)[C@@H]2CCCN2C1=O (H-DCLGFMRKCIPDNDKCCRPNLVCSRTEKWCKYVF-NH2; disulfide 2-17, 9-23, 16-30) | > 5 | > 5
CC[C@H](C)[C@@H]1NC(=O)[C@@H]2CSSC[C@@H]3NC(=O)[C@H](C(C)C)NC(=O)[C@H](CC(C)C)NC(=O)[C@H](CC(N)=O)NC(=O)[C@@H]4CCCN4C(=O)[C@H](CCCNC(=N)N)NC(=O)[C@H](CSSC[C@H](NC(=O)[C@@H](N)CC(=O)O)C(=O)N[C@@H](CC(C)C)C(=O)NCC(=O)N[C@@H](Cc4ccccc4)C(=O)N[C@@H](Cc4cc5ccccc5[nH]4)C(=O)N[C@@H](CCCNC(=N)N)C(=O)N[C@@H](CCCCN)C(=O)N2)NC(=O)[C@H](CSSC[C@@H](C(=O)N[C@@H](CCCCN)C(=O)N[C@@H](Cc2ccc(O)cc2)C(=O)N[C@H](C(=O)N[C@@H](Cc2ccccc2)C(N)=O)C(C)C)NC(=O)[C@H](Cc2c[nH]c4ccccc24)NC(=O)[C@H](CCCCN)NC(=O)[C@H](Cc2cnc[nH]2)NC(=O)[C@H]([C@@H](C)O)NC(=O)[C@H](CCCNC(=N)N)NC(=O)[C@H](CO)NC3=O)NC(=O)[C@H](CCCCN)NC(=O)[C@H](CC(=O)O)NC(=O)[C@H](CC(N)=O)NC(=O)[C@H](CC(=O)O)NC(=O)[C@@H]2CCCN2C1=O | 0.03 | 3.4
